The values that follow come from ChEMBL document CHEMBL1148705, “Sponge-derived fijianolide polyketide class: further evaluation of their structural and cytotoxicity properties” (J Med Chem, 2007).

Activity calls are given as the source filed them. The calls are words filed in the database; no cut-off is given here.

By IC50 is commonly meant the concentration that inhibits the measured activity by half.

Series [1] has as its system HCT-116. The series is described as follows: Cytotoxicity against human HCT116 cells after 72 hrs by trypan blue viable cell count. To be noted: HCT-116, 72 h.
Series [2] is described as follows: Cytotoxicity against human CFU-GM cells at 40 ug/disk by disk diffusion method. It is filed as cell-based. The procedure, abridged:
(§1)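 Soft agar colony formation assay with compound applied by disk diffusion; cell lines: murine L1210 leukemia and C38 colon, human HCT-116 colon, H-125 lung, CEM leukemia, normal hematopoietic CFU-GM. Differential cytotoxicity given as zone-unit differential between a solid tumor line and leukemia (ΔSL) or normal cells (ΔSN).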

Series [3] relates to CCRF-CEM. Description: Cytotoxicity against human CEM cells at 40 ug/disk by disk diffusion method. It is filed as functional. The procedure, abridged:
as §1
(Agar diffusion results depend on both activity and mobility in agar.)

The nature of series [4]: Cytotoxicity against human H116 cells at 40 ug/disk by disk diffusion method. It is filed as functional. The procedure, abridged:
as §1

For series [5], the system named is HCT-116. Description: Increase in microtubule density in human HCT116 up to 50 uM. The series is classed as functional, cell-based. The procedure, abridged:
(§2)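 Cell-based screen for disruption of interphase and mitotic microtubules, tested at concentrations up to 50 µM; scored for microtubule density, bundling, circular mitotic spindles, micronucleation and other nuclear changes.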

For series [6], the system named is L1210. Description: Cytotoxicity against mouse L1210 cells at 40 ug/disk by disk diffusion method. The series is classed as functional. The procedure, abridged: as §1
Series [7] has as its system HCT-116. The series is described as follows: Effect on micronucleation in human HCT116 up to 50 uM. It is filed as functional, cell-based. The procedure, abridged: as §2
For series [8], the system named is MC-38. Description: Cytotoxicity against mouse C38 cells at 40 ug/disk by disk diffusion method. The series is classed as functional. The procedure, abridged: as §1
A short description of series [9]: Cytotoxicity against human H125 cells at 40 ug/disk by disk diffusion method. It is filed as functional. The procedure, abridged: as §1
A further series relates to MDA-MB-435. The series is described as follows: Cytotoxicity against human MDA-MB-435 cells after 48 hrs by SRB assay. The following applies: MDA-MB-435, 48 h.
Series [10] deals with HCT-116. The series is described as follows: Formation of circular mitotic spindles in human HCT116 up to 50 uM. The series is classed as functional, cell-based. The procedure, abridged:
as §2

Series [11] can be described thus: Cytotoxicity against human H125 cells at 100 ug/disk by disk diffusion method. It is filed as functional. The procedure, abridged: as §1
In series [12] the test system is L1210. Description: Cytotoxicity against mouse L1210 cells at 100 ug/disk by disk diffusion method. The series is classed as functional. The procedure, abridged:
as §1

The nature of series [13]: Cytotoxicity against human H116 cells at 100 ug/disk by disk diffusion method. It is filed as functional. The procedure, abridged: as §1
For series [14], the system named is MC-38. Description: Cytotoxicity against mouse C38 cells at 100 ug/disk by disk diffusion method. The series is classed as functional. The procedure, abridged:
as §1

Series [15] has as its system HCT-116. Description: Increase in microtubule density in human HCT116 cells at 20 uM. It is filed as functional, cell-based.
For series [16], the system named is HCT-116. The series is described as follows: Antitumor activity against HCT116 bearing SCID mice at 12.5 mg/kg bolus iv after 9 days relative to control. It is filed as functional, Homo sapiens. The procedure, abridged:
(§3)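 SCID mice were implanted subcutaneously with 10^6 HCT-116 cells and pooled, 5 per group. Dosing started 3 days after inoculation: daily iv tail-vein bolus for 5 days, 0.25 mL of 1 or 2 mg/mL (about 12.5 or 25 mg/kg/day) in DMSO/cremophor/propylene glycol/saline vehicle. Tumor weight and body weight were followed to day 30, and %T/C was calculated versus untreated controls.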

A short description of series [17]: Cytotoxicity against human H116 cells at 9 ug/disk by disk diffusion method. The series is classed as functional. The procedure, abridged:
(§4)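 Disk diffusion soft agar colony formation assay using solid tumor lines (murine colon C38, human colon HCT-116, human lung H125), leukemia lines (murine L1210, human CEM) and normal CFU-GM cells. Results are inhibition zones in zone units. Differential cytotoxicity is the zone difference between solid tumor and leukemia cells (ΔSL) or normal cells (ΔSN).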

Series [18] relates to HCT-116. The series is described as follows: Cytotoxicity against human HCT116 cells assessed as cell kill at 1.2 ng/mL after 168 hrs. The series is classed as functional. The procedure, abridged: (§5)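 Clonogenic assay. HCT-116 cells were seeded at 200 to 20 000 per 60 mm dish in RPMI + 10% FBS, then given drug at 1 mg/mL and 10-fold dilutions. Exposure was 2 h or 24 h followed by drug-free medium, or continuous. Dishes were incubated 7 days and stained with methylene blue; colonies of ≥50 cells were counted and normalized to untreated control. Experiments were repeated to span 100–0.1% survival.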

Series [19] deals with HCT-116. The series is described as follows: Antitumor activity against HCT116 bearig SCID mouse assessed as tumor weight at 25 mg/kg, iv after 24 hrs. It is filed as functional, Homo sapiens.
Series [20] concerns HCT-116. The series is described as follows: Survival of human HCT116 cells at 5 ng/mL after 168 hrs. It is filed as functional. To be noted: HCT-116, 168 h, read-out: Survival. The procedure, abridged: as §5
The subject of series [21] is HCT-116. The series is described as follows: Antitumor activity against HCT116 bearig SCID mouse assessed as tumor weight at 25 mg/kg, iv after 30 mins. The series is classed as functional, Homo sapiens.
For series [22], the system named is CCRF-CEM. The series is described as follows: Cytotoxicity against human CEM cells at 36 ug/disk by disk diffusion method. The series is classed as functional. The procedure, abridged: as §4
Series [23] deals with HCT-116. Description: Formation of thick bundles of microtubule stabilization in human HCT116 cells at 20 uM. The series is classed as functional, cell-based.
The test system of series [24] is L1210. Description: Cytotoxicity against mouse L1210 cells at 9 ug/disk by disk diffusion method. It is filed as functional. The procedure, abridged:
as §4

The test system of series [25] is HCT-116. Description: Formation of thick bundles of microtubule stabilization in human HCT116 cells at 2 to 20 uM. The series is classed as functional, cell-based.
Series [26] can be described thus: Cytotoxicity against human CFU-GM cells at 9 ug/disk by disk diffusion method. The series is classed as cell-based. The procedure, abridged:
as §4

Series [27] relates to MC-38. The series is described as follows: Cytotoxicity against mouse C38 cells at 36 ug/disk by disk diffusion method. The series is classed as functional. The procedure, abridged:
as §4

The nature of series [28]: Drug level in HCT116 bearing SCID mice plasma at 25 mg/kg, iv after 2 hrs. The following applies: mouse. It is filed as ADME, organism-based. Further details: dose 25 mg/kg, route intravenous. The procedure, abridged:
(§6)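 SCID mice bearing subcutaneous HCT-116 tumors (~100 mg) got a single iv dose of 0.5 mg/mouse (25 mg/kg) in 0.25 mL. Vehicle: 10 mg/mL DMSO stock mixed 1:1 with cremophor/propylene glycol (60:40), then diluted 20-fold in saline. Plasma was taken from individual mice at 1, 15, 30 min and 1, 2, 6, 24 h. Drug was extracted by solid-phase extraction and measured by C18 HPLC with UV detection at 218 nm.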

Series [29] can be described thus: Cytotoxicity against human H125 cells at 9 ug/disk by disk diffusion method. It is filed as functional. The procedure, abridged: as §4
The nature of series [30]: Drug level in HCT116 bearing SCID mice plasma at 25 mg/kg, iv after 24 hrs. It is filed as ADME, organism-based. Set-up: dose 25 mg/kg, route intravenous. The following applies: mouse. The procedure, abridged: as §6
For series [31], the system named is HCT-116. Description: Abnormal circular mitotic spindles formation in human HCT116 cells at 2 to 20 uM. The series is classed as functional, cell-based.
The subject of series [32] is HCT-116. Description: Antitumor activity against HCT116 bearing SCID mice at 25 mg/kg bolus iv after 11 days relative to control. The series is classed as functional, Homo sapiens. The procedure, abridged: as §3
Series [33] is described as follows: Drug level in HCT116 bearing SCID mice plasma at 25 mg/kg, iv after 1 min. It is filed as ADME, organism-based. Set-up: dose 25 mg/kg, route intravenous. The following applies: mouse. The procedure, abridged:
as §6

In series [34] the test system is HCT-116. The series is described as follows: Cytotoxicity against human HCT116 cells assessed as cell kill at 10 ng/mL after 24 hrs. The series is classed as functional. The procedure, abridged:
as §5

Turning to `C=C1C[C@H](C)C[C@@H]2CC=C[C@@H](C/C=C\C(=O)OC([C@@H](O)/C=C/[C@@H]3CC(C)=CC(=O)O3)C[C@@H]3O[C@H]3[C@@H](O)C1)O2` (stereo partly specified) [FIJIANOLIDE E], the IC50 in the series on HCT-116 [1] was determined as 700 nM; with MDA-MB-435, 1300 nM. Besides, the Activity was determined as 500 Zone units in series [2]; 550 Zone units in the series with CCRF-CEM [3]; 500 Zone units in [4]; 350 Zone units in the series on L1210 [6]; 400 Zone units with MC-38 [8]; 400 Zone units in [9]. For the same compound, the outcome in the series on HCT-116 [5], with HCT-116 [7] and with HCT-116 [10] was Active.

`C=C1C[C@H](C)C[C@@H]2CC=C[C@@H](C/C=C\C(=O)O[C@H]3C[C@@H](O[C@H]3/C=C/[C@@H]3CC(C)=CC(=O)O3)[C@@H](O)[C@@H](O)C1)O2` [FIIJIANOLIDE D]: the IC50 with HCT-116 [1] came out at 1900 nM; in the series on MDA-MB-435, 21400 nM. Moreover, the Activity is given as 0 Zone units in [11], 0 Zone units with L1210 [12], 0 Zone units in series [13] and 150 Zone units in the series with MC-38 [14]. In addition, the outcome in the series on HCT-116 [5], in the series on HCT-116 [7] and with HCT-116 [10] was inactive.

Turning to `C=C1C[C@H](C)C[C@@H]2CC=C[C@@H](C/C=C\C(=O)O[C@H]3C[C@@H](O[C@H]3/C=C/[C@@H]3CC(C)=CC(OC)O3)[C@@H](O)[C@@H](O)C1)O2` (stereo partly specified) [FIJIANOLIDE H], the IC50 with HCT-116 [1] and with MDA-MB-435 was over 50000 nM throughout. The Activity came to 0 Zone units in series [4], 0 Zone units with L1210 [6], 150 Zone units with MC-38 [8] and 0 Zone units in [9]. The outcome with HCT-116 [5], in the series with HCT-116 [7] and with HCT-116 [10] was inactive.

For `C=C1C[C@H](C)C[C@@H]2CC=C[C@@H](C/C=C\C(=O)O[C@H]([C@@H](O)/C=C/[C@@H]3CC(C)=CCO3)C[C@@H]3O[C@H]3[C@@H](O)C1)O2` [FIJIANOLIDE B], the result in the series with HCT-116 [15], in the series with HCT-116 [25] and in the series on HCT-116 [31] was Active. The IC50 is 3 nM with HCT-116 [1] and 7 nM with MDA-MB-435. Besides, the Activity in the series with HCT-116 [16] was 80%; in series [17], 700 Zone units; with HCT-116 [18], 90%; in the series with HCT-116 [19], 2.8 µg/mg; in the series with HCT-116 [21], 4.7 µg/mg; in the series with CCRF-CEM [22], over 1000 Zone units. For the same compound, the Activity in the series on L1210 [24] is 500 Zone units; in series [26], 550 Zone units; in the series with MC-38 [27], 800 Zone units; in series [29], 250 Zone units; with HCT-116 [32], 11%; with HCT-116 [34], 90%. Moreover, the viability at 0.005 µg/mL with HCT-116 [20] was found to be 0.01%. Further, the result with HCT-116 [23] was inactive. In series [28], this compound returned a concentration at 2 h of 1 µg/mL. In series [30], this compound returned a concentration at 24 h of 200 µg/mL. This compound also gave a concentration at 1 min in [33] of 160 µg/mL.
